Source: PubChem (several laboratories)
A selection: hits, their analogues and other compounds. The true share with any hit is near 1%.
VIM-2 inh: inhibitors of Pseudomonas aeruginosa VIM-2 metallo-beta-lactamase | inhibition, % at 5.6 µM | AID 1527 | actives 0.89% (n = 290,000) | purified VIM-2, nitrocefin hydrolysis, epi-absorbance fluorescence;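 active = inhibition above the mean of all tested compounds plus 3 SD, cutoff set per screening run, cut at about 7.5% in these data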;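 note: red hydrolysis product quenches plate fluorescence so inhibitors raise well fluorescence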
PvdQ inh: P. aeruginosa PvdQ acylase inhibition; purified PvdQ acylase, fluorescence plate reader; inhibition, % at 10 µM; actives 0.063% (n = 340,000); AID 488965; in the data active = inhibition above about 30%, passing the limit was not always enough
PglD DTNB: PglD (C. jejuni) enzyme inhibition; purified PglD enzyme, DTNB colorimetric CoA detection; inhibition, % at 12.5 µM; actives 0.098% (n = 360,000); AID 602405; in the data active = inhibition above about 16%, passing the limit was not always enough
IMP-1 inhibitor: inhibitors of Pseudomonas aeruginosa IMP-1 metallo-beta-lactamase. AID 1556. actives 0.45% (n = 290,000). inhibition, % at 5.6 µM. purified IMP-1, nitrocefin hydrolysis, epi-absorbance fluorescence;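 active = inhibition above the mean plus 3 SD of all compounds in the same screening run, cut at about 4.5% in these data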
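Test system: recombinant IMP-1 enzyme, purified / Medium: HEPES buffer pH 7.1 with ZnSO4 and Brij 35 / Doses: single dose, 5.6 µM / Times: 25 °C, 15 min preincubation, 25 min reaction / Detection: Epi-absorbance via hydrolysed-nitrocefin quenching of white-plate fluorescence, 480/530 nm, EDTA stop / Evaluation: percent inhibition from optical density relative to buffer-blank wells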
ERp5 inh: inhibitors of human ERp5 | Q15084 | inhibition, % at 9.99 µM | actives 0.05% (n = 350,000) | ERp5 insulin aggregation, absorbance 650 nm, 90 min | AID 651711;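 active = mean replicate inhibition above about 25%, with every replicate also reaching it, limit read from the data, passing the limit was not always enough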
PDI inh: inhibitors of human protein disulfide isomerase; AID 588391; PDI insulin aggregation turbidity, A650, 90 min; P07237; actives 0.052% (n = 350,000); inhibition, % at 10 µM;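 active = mean inhibition across replicates of 30% or more, whatever share of single replicates reach that level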
Target sequence (P07237 whole entry, looked up): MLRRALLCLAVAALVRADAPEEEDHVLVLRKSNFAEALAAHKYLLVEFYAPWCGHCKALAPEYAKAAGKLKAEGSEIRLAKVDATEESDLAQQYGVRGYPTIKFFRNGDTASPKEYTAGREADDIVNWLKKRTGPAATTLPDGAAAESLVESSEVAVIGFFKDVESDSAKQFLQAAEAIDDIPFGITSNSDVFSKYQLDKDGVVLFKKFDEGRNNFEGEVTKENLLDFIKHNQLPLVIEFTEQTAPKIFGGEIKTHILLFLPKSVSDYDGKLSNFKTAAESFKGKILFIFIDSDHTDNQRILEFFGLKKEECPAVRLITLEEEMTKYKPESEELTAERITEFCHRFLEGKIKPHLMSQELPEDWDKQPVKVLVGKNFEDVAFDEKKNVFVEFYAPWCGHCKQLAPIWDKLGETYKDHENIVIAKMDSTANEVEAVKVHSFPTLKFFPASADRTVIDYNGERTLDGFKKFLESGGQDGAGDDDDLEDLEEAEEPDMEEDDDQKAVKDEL
Numbers stand for hits; - = inactive; . = not tested or not shown.

SMILES | VIM-2 inh | PvdQ inh | PglD DTNB | IMP-1 inhibitor | ERp5 inh | PDI inh
O=C(O)C1C2C=CC3(O2)C1C(=O)N1c2ccccc2C2OCCC2C13 (stereo unspecified) | 11 | - | - | - | . | -
Cc1c(OCC(=O)N2CCC(C(=O)O)CC2)ccc2c3c(c(=O)oc12)CCCC3 | - | - | - | - | - | .
Cc1c(OCC(=O)N[C@@H](Cc2ccccc2)C(=O)O)ccc2c3c(c(=O)oc12)CCC3 | 12 | - | - | - | - | .
N#CC1=C(N)Oc2ccc3ccc(O)cc3c2C1c1ccsc1 (stereo unspecified) | - | - | . | 17 | - | -
O=C(NCCN1CCN(c2cccc(Cl)c2)CC1)c1cccn2c(=O)c3ccccc3nc12 | . | - | . | . | - | -
CC(C)NC(=O)N(C)C[C@@H]1Oc2c(NC(=O)C3CCCCC3)cccc2C(=O)N([C@@H](C)CO)C[C@H]1C | . | . | - | . | - | .
O=C(CCCc1nc(-c2ccccc2Cl)no1)NCc1cccnc1 | - | - | - | 5.7 | . | -
CC(C)NC(=O)Nc1ccc2c(c1)C(=O)N([C@@H](C)CO)C[C@H](C)[C@@H](CN(C)S(=O)(=O)c1ccc(Cl)cc1)O2 | . | . | - | . | - | .
CC(C)C#Cc1ccc2c(c1)O[C@@H](CN(C)C(=O)C1CC1)[C@@H](C)CN([C@@H](C)CO)S2(=O)=O | . | . | - | . | 61 | .
CN(C)C(=O)C[C@H]1CC[C@@H]2[C@H](COC[C@H](O)CN2C(=O)C2CCCC2)O1 | . | . | - | . | . | .
Cc1ccc(-c2n[nH]c(=O)c3ccccc23)cc1S(=O)(=O)NCCO | - | - | . | - | . | -
OCCN=Cc1c(O)[nH]c2ccccc12 | - | - | - | - | - | -
O=C(COc1ccc2c3c(c(=O)oc2c1)CCCC3)NCc1ccccn1 | 7.8 | - | - | - | - | -
Cc1ccc(N2C(=O)SC(N(CC(=O)O)c3cccc(C)c3)C2=O)cc1 (stereo unspecified) | - | - | - | - | - | -
O=C1CSC(=S)N1/N=C/c1ccc(C(F)(F)F)cc1 | - | - | - | - | - | -
c1ccc2c(c1)CCN2CCN1CCc2ccccc21 | - | - | - | - | . | -
COc1ccccc1OCC(=O)OC/C(O)=C(\C#N)c1nc2ccccc2[nH]1 | 11 | - | - | - | - | -
COc1ccc(C(=O)c2coc3c2C(=O)C(=O)c2ccccc2-3)cc1 | - | - | - | 12 | . | -
Cc1ncc(CO)c(/C=N/NC(=O)c2cc(O)c(O)c(O)c2)c1O | - | . | . | 24 | . | .
Cc1c(Br)c(C(=O)N2CCc3ccccc32)nn1C | - | - | . | 10 | . | -
COc1ccc(C#Cc2ccc3c(c2)O[C@H](CN(C)S(=O)(=O)c2ccccc2F)[C@@H](C)CN([C@@H](C)CO)S3(=O)=O)cc1 | . | . | - | . | - | .
CN(C)CCCNC(=O)C[C@@H]1CC[C@@H]2[C@H](COc3ccc(NS(C)(=O)=O)cc3C(=O)N2C)O1 | . | . | - | . | - | .
OC(CN1CCOCC1)Cn1c(-c2cccc(Cl)c2)nc2ccccc21 (stereo unspecified) | - | 32 | - | - | . | -
Cc1c(O)ccc2c(CN3CCOCC3)cc(=O)oc12 | - | - | - | - | - | -
CNC[C@H]1Oc2c(N)cccc2C(=O)N([C@@H](C)CO)C[C@H]1C | . | . | . | . | 86 | .
SMILES | VIM-2 inh | PvdQ inh | PglD DTNB | IMP-1 inhibitor | ERp5 inh | PDI inh
CC1CCN(S(=O)(=O)c2cccc(S(=O)(=O)N3CCOCC3)c2)CC1 | - | - | - | 5.4 | . | -
CC(C)CC#Cc1ccc2c(c1)O[C@H](CN(C)C(=O)c1ccccc1F)[C@@H](C)CN([C@H](C)CO)S2(=O)=O | . | . | - | . | - | .
C[C@@H]1CN([C@@H](C)CO)S(=O)(=O)c2ccc(C#Cc3cccnc3)cc2O[C@H]1CN(C)C(=O)CN(C)C | . | . | - | . | 54 | .
CC(C)CCN1CC(O)=C(c2nc(-c3ccc(Cl)cc3)cs2)C1=N | - | - | - | - | . | -
C[C@@H]1CN([C@@H](C)CO)C(=O)Cc2cc(N(C)C)ccc2O[C@H]1CN(C)S(=O)(=O)c1ccc(Cl)cc1 | . | . | - | . | - | .
CSc1nc2nccc(-c3ccc4c(c3)OCO4)n2n1 | 11 | - | - | - | - | -
O=C(C[n+]1cc(-c2ccc(Cl)cc2)n2c1CCCCC2)c1ccccc1 | - | - | . | - | - | -
CCCCOc1ccc(C(=O)Nc2ccc(N3CCN(C)CC3)cc2)cc1 | - | - | - | - | . | -
Cc1c(C(=O)NCc2ccccn2)oc2ccc(Br)cc12 | . | - | - | . | - | -
O=C1C2C(C(=O)N1Cc1ccco1)C1C=CC2C12CC2 (stereo unspecified) | - | 87 | . | - | . | -
COC(=O)C[C@H]1CC[C@H](N)[C@@H](CO)O1 | . | . | - | . | - | .
CC(C)C[C@@H](CN1C(N)=NC[C@@H]1C)NC(=O)CC12CC3CC(CC(C3)C1)C2 | . | - | - | . | - | -
CCCNC(=O)N1CC(=O)N2[C@H](CO)[C@@H](c3ccc(-c4ccc(C)cc4)cc3)[C@H]2C1 | . | . | . | . | - | .
COC(=O)c1c(C(=O)OC)c2cc(C)ccn2c1Cl | 8.1 | - | - | - | . | -
c1ccc(CNc2ncnc3sc4c(c23)CCC4)nc1 | 10 | - | . | - | . | -
Nc1ccc2nc(-c3cccc(-c4nc5ccc(N)cc5[nH]4)n3)[nH]c2c1 | 10.0 | - | - | - | - | -
Cn1c(NCc2cccnc2)nc2c1c(=O)n(Cc1ccccc1F)c(=O)n2C | 8.3 | - | - | - | - | -
CN1CCN(C2=C(Cl)C(=O)c3ccccc3C2=O)CC1 | . | - | . | . | - | 41
C[C@H]1CN([C@@H](C)CO)C(=O)Cc2cc(NS(=O)(=O)c3ccccc3)ccc2O[C@H]1CN(C)Cc1ccncc1 | . | . | - | . | - | .
N#Cc1c(Cl)cccc1-n1ccnc1 | - | - | - | - | . | -
O=C(O)c1cccc(N2C(=O)c3cccc(Oc4ccc(Cl)cc4)c3C2=O)c1 | - | - | . | 20 | - | -
N/C(=N\c1nc(CSc2nnnn2-c2ccccc2)cc(=O)[nH]1)Nc1ccccc1 | - | . | . | - | - | .
O=C1c2cccc3c([N+](=O)[O-])ccc(c23)C(=O)N1O | 8.8 | - | - | - | - | -
COC(=O)c1sccc1NC(=O)C1CC2CCC1C2 (stereo unspecified) | - | - | - | 48 | . | -
